Measured values taken from ChEMBL document CHEMBL1141301, “Trypanocidal and antileishmanial dihydrochelerythrine derivatives from Garcinia lucida” (J Nat Prod, 2007).

Tests used:
Leishmania donovani [1] = assay: Antileishmanial activity against Leishmania donovani promastigotes in RAW cells assessed as reduction in infection; assay type: functional; set-up: scale not given: the % may be the effect or the level left
In short: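 RAW 264.7 macrophages (1 × 10^6) plated 2 h, infected 6 h with stationary-phase luciferase-transfected L. donovani promastigotes at 20:1 parasite:macrophage; free parasites washed off with PBS; compound-treated; survival by luciferase luminescence 24 h later; triplicate; % reduction in infection versus untreated wells.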

Vero = assay: Cytotoxicity against african green monkey Vero cells; assay type: cell-based; settings: Chlorocebus sabaeus
Leishmania donovani [2] = assay: Antileishmanial activity against Leishmania donovani promastigotes at 10 uM; assay type: functional
Leishmania donovani [3] = assay: Antileishmanial activity against Leishmania donovani promastigotes at 1 uM; assay type: functional
Leishmania donovani [4] = assay: Antileishmanial activity against Leishmania donovani promastigotes at 100 uM; assay type: functional
[5] = system: Trypanosoma brucei brucei; assay: Antitrypanosomal activity against Trypanosoma brucei brucei MITat 1.2 variant 221; assay type: functional, organism-based
In short: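 Bloodstream-form parasites (MITat 1.2, variant 221) grown axenically in HMI-9 medium, run by a previously reported protocol. Pentamidine and suramin included as standards. IC50 taken as the mean of three tests done on different days.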

Leishmania donovani [6] = assay: Antileishmanial activity against Leishmania donovani axenic amastigotes; assay type: functional, organism-based
In short: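 L. donovani amastigote-like parasites (WHO MHOM/SD/62/1S-CL2D), axenic; 3-day growth inhibition assay read with tetrazolium dye-based CellTiter reagent; IC50 determined.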

RAW = assay: Cytotoxicity against mouse RAW cells; assay type: cell-based
In short: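 RAW 264.7 murine macrophages in DMEM with 10% heat-inactivated FBS, antibiotics, 2 mM L-glutamine at 37 °C, 5% CO2; 1 × 10^5 cells treated or untreated with compounds for 48 h; viability read with alamarBlue.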

SMILES | Activity (Leishmania donovani [1]) [%] | IC50 (Vero) [µM] | inhibition at 10 µM (Leishmania donovani [2]) [%] | inhibition at 1 µM (Leishmania donovani [3]) [%] | inhibition at 100 µM (Leishmania donovani [4]) [%] | IC50 [5] [µM] | IC50 (Leishmania donovani [6]) [µM] | Activity (RAW)
COc1ccc2c(c1OC)[C@H](CC(C)=O)N(C)c1c-2ccc2cc3c(cc12)OCO3 | 57.4 | 15.3 | 87 | 23 | 100 | 3.9 | 6.6 | 
Cc1ccc(C(=O)Nc2ccc(S(=O)(=O)O)c3cc(S(=O)(=O)O)cc(S(=O)(=O)O)c23)cc1NC(=O)c1cccc(NC(=O)Nc2cccc(C(=O)Nc3cc(C(=O)Nc4ccc(S(=O)(=O)O)c5cc(S(=O)(=O)O)cc(S(=O)(=O)O)c45)ccc3C)c2)c1 [SURAMIN] |  |  |  |  |  | 0.2 |  | 
CC(C)CNC(=O)/C=C/c1ccc2c(c1)OCO2 [FOGARAMIDE] |  |  |  |  |  |  |  | Non-toxic
COc1ccc2c(c1OC)[C@H](CC(C)=O)N(C)c1c-2ccc2cc(O)c(O)cc12 [LUCIDAMINE A] |  | 11.6 | 76 | 23 | 100 | 14.1 | 10.8 | Toxic
N=C(N)c1ccc(OCCCCCOc2ccc(C(=N)N)cc2)cc1 [PENTAMIDINE] |  | 13.7 |  |  |  | 0.0025 | 1.3 | 
C=CC(C)(C)c1c(O)c(O)c(C(C)(C)C=C)c2c3c(ccc12)-c1ccc(OC)c(OC)c1[C@H](CC(C)=O)N3C [LUCIDAMINE B] |  | 17.5 | 48 | 14 | 64 | 4.1 | 6.8 | Toxic
COc1ccc2c(c1OC)CN(C)c1c-2ccc2cc3c(cc12)OCO3 [DIHYDROCHELERYTHRINE] | 70.9 | 35.4 | 89 | 36 | 100 | 0.8 | 2 | 
c1cc2c(cc1[C@H]1OC[C@H]3[C@@H]1CO[C@@H]3c1ccc3c(c1)OCO3)OCO2 [SESAMIN] |  |  |  |  |  |  |  | Non-toxic
